Results from ChEMBL document CHEMBL3045729, “Anti-tobacco mosaic virus (TMV) triterpenoid saponins from the leaves of Ilex oblonga” (J Agric Food Chem, 2007).
≈ marks a conversion by molar mass, not a printed value.

How the values were obtained:
Tobacco mosaic virus [1] = assay: Antiviral activity against Tobacco mosaic virus (TMV) inoculated in Nicotiana tabacum cv. K326 leaves assessed as inhibition of virus multiplication at 0.2 mg/ml at 25 degC measured after 48 hr by indirect ELISA/leaf-disk method; assay type: functional
Method in brief: (§1)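 N. tabacum cv. K326 leaves mechanically inoculated with TMV at 10 µg/mL. After 7 h, 10-mm disks were floated on compound solutions (DMSO, diluted with water) for 48 h at 25 ± 1 °C. Solvent-only and healthy-leaf disks were controls; six repetitions. Ground disks were assayed by indirect ELISA (OD405) against an in-plate TMV standard curve. Inhibition was calculated relative to the solvent control.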

Tobacco mosaic virus [2] = assay: Antiviral activity against Tobacco mosaic virus (TMV) inoculated in Nicotiana tabacum cv. K326 leaves assessed as inhibition of virus multiplication at 25 degC measured after 48 hr by indirect ELISA/leaf-disk method; assay type: functional, organism-based; method in brief: as §1
Tobacco mosaic virus [3] = assay: Antiviral activity against Tobacco mosaic virus (TMV) inoculated in Nicotiana tabacum cv. K326 leaves assessed as inhibition of virus multiplication at 0.025 mg/ml at 25 degC measured after 48 hr by indirect ELISA/leaf-disk method; assay type: functional; method in brief: as §1
Tobacco mosaic virus [4] = assay: Antiviral activity against Tobacco mosaic virus (TMV) inoculated in Nicotiana tabacum cv. K326 leaves assessed as inhibition of virus multiplication at 0.05 mg/ml at 25 degC measured after 48 hr by indirect ELISA/leaf-disk method; assay type: functional; method in brief: as §1
Tobacco mosaic virus [5] = assay: Antiviral activity against Tobacco mosaic virus (TMV) inoculated in Nicotiana tabacum cv. K326 leaves assessed as inhibition of virus multiplication at 0.1 mg/ml at 25 degC measured after 48 hr by indirect ELISA/leaf-disk method; assay type: functional; method in brief: as §1
Tobacco mosaic virus [6] = assay: Antiviral activity against Tobacco mosaic virus (TMV) inoculated in Nicotiana tabacum cv. K326 leaves assessed as inhibition of virus multiplication at 0.4 mg/ml at 25 degC measured after 48 hr by indirect ELISA/leaf-disk method; assay type: functional; method in brief: as §1

| EC50 (Tobacco mosaic virus [2]) | Structure (SMILES) | inhibition at 200 µg/mL (Tobacco mosaic virus [1]) | inhibition at 25 µg/mL (Tobacco mosaic virus [3]) | inhibition at 50 µg/mL (Tobacco mosaic virus [4]) | inhibition at 100 µg/mL (Tobacco mosaic virus [5]) | inhibition at 400 µg/mL (Tobacco mosaic virus [6]) |
| --- | --- | --- | --- | --- | --- | --- |
| – | C[C@@H]1CC[C@]2(C(=O)O[C@@H]3O[C@H](CO)[C@@H](O)[C@H](O)[C@H]3O)CC[C@]3(C)C(=CC[C@@H]4[C@@]5(C)CC[C@H](O)C(C)(C)[C@@H]5CC[C@]43C)[C@@H]2[C@]1(C)O | 27% | – | – | – | – |
| – | C[C@@H]1CC[C@]2(C(=O)O[C@@H]3O[C@H](CO)[C@@H](O)[C@H](O)[C@H]3O)CC[C@]3(C)C(=CC[C@@H]4[C@@]5(C)CC[C@H](O)[C@@](C)(CO)[C@@H]5CC[C@]43C)[C@@H]2[C@]1(C)O [PEDUNCULOSIDE] | 41.5% | – | – | – | – |
| – | C[C@@H]1CC[C@]2(C(=O)O[C@@H]3O[C@H](CO)[C@@H](O)[C@H](O)[C@H]3O)CC[C@]3(C)C(=CC[C@@H]4[C@@]5(C)CC[C@H](O[C@@H]6OC[C@@H](O)[C@H](O)[C@H]6O)[C@@](C)(CO)[C@@H]5CC[C@]43C)[C@@H]2[C@]1(C)O [OBLONGANOSIDE I] | 31.7% | – | – | – | – |
| 85 µg/mL (≈ 109 µM) | CC1(C)CC[C@]2(C(=O)O[C@@H]3O[C@H](CO)[C@@H](O)[C@H](O)[C@H]3O)CC[C@]3(C)C(=CC[C@@H]4[C@@]5(C)CC[C@H](O[C@@H]6OC[C@@H](O)[C@H](O)[C@H]6O)[C@@](C)(CO)[C@@H]5CC[C@]43C)[C@@H]2[C@@H]1O [OBLONGANOSIDE M] | 78.5% | 5.2% | 32.7% | 61.5% | 85.3% |
| 80 µg/mL (≈ 126 µM) | CC1(C)CC[C@]2(C(=O)O[C@@H]3O[C@H](CO)[C@@H](O)[C@H](O)[C@H]3O)CC[C@]3(C)C(=CC[C@@H]4[C@@]5(C)CC[C@H](O)C(C)(C)[C@@H]5CC[C@]43C)[C@@H]2[C@@H]1O | 84.5% | 7.6% | 25.3% | 65.7% | 89.2% |
| 76 µg/mL (≈ 99.1 µM) | CC1(C)CC[C@]2(C(=O)O[C@@H]3O[C@H](CO)[C@@H](O)[C@H](O)[C@H]3O)CC[C@]3(C)C(=CC[C@@H]4[C@@]5(C)CC[C@H](O[C@@H]6OC[C@@H](O)[C@H](O)[C@H]6O)C(C)(C)[C@@H]5CC[C@]43C)[C@@H]2[C@@H]1O [OBLONGANOSIDE K] | 85.7% | 13.1% | 31.4% | 63.9% | 88.5% |
| – | C[C@@H]1CC[C@]2(C(=O)O[C@@H]3O[C@H](CO)[C@@H](O)[C@H](O)[C@H]3O)CC[C@]3(C)C(=CC[C@@H]4[C@@]5(C)CC[C@@H]6O[C@H](CO)OC[C@@]6(C)[C@@H]5CC[C@]43C)[C@@H]2[C@]1(C)O [OBLONGANOSIDE J] | 28.1% | – | – | – | – |
| – | C[C@@H]1CC[C@]2(C(=O)O[C@@H]3O[C@H](CO)[C@@H](O)[C@H](O)[C@H]3O)CC[C@]3(C)C(=CC[C@@H]4[C@@]5(C)C[C@@H](O)[C@H](O)[C@@](C)(CO)[C@@H]5CC[C@]43C)[C@@H]2[C@]1(C)O [NIGAICHIGOSIDE F1] | 24.9% | – | – | – | – |
| – | C[C@@H]1CC[C@]2(C(=O)O[C@@H]3O[C@H](CO)[C@@H](O)[C@H](O)[C@H]3O)CC[C@]3(C)C(=CC[C@@H]4[C@@]5(C)CC[C@H](O[C@@H]6OC[C@@H](O)[C@H](O)[C@H]6O)C(C)(C)[C@@H]5CC[C@]43C)[C@@H]2[C@]1(C)O [OBLONGANOSIDE H] | 37.4% | – | – | – | – |
| – | CC1(C)[C@@H](O[C@@H]2OC[C@@H](O)[C@H](O)[C@H]2O)CC[C@]2(C)[C@H]3CC=C4[C@@H]5C[C@](C)(CO)CC[C@]5(C(=O)O[C@@H]5O[C@H](CO)[C@@H](O)[C@H](O)[C@H]5O)CC[C@@]4(C)[C@]3(C)CC[C@@H]12 [OBLONGANOSIDE L] | 46.9% | – | – | – | – |
